Columns and labels:
[1] = biological target: Serine/threonine-protein kinase Nek6 (Homo sapiens) (UniProt Q9HC98); assay: Inhibition of recombinant NEK6 (unknown origin) assessed as residual activity using [gamma-33P]ATP as substrate at 1 uM
Outline: (§1)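 Selectivity panel run under previously published conditions. Screened at 1 μM in duplicate. Reactions started with [γ-33P]ATP (800 cpm/pmol) at 5, 20 or 50 μM, chosen to be at or below each enzyme's ATP Km. Stopped with phosphoric acid, spotted onto P81 filters. Result expressed as residual kinase activity.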

[2] = biological target: Tyrosine-protein kinase BTK (Homo sapiens) (UniProt Q06187); assay: Inhibition of recombinant BTK (unknown origin) assessed as residual activity using [gamma-33P]ATP as substrate at 1 uM
Outline: (§2)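 Recombinant kinase panel screened at 1 µM in duplicate. Reactions started with [γ-33P]ATP (800 cpm/pmol) at 5, 20 or 50 µM, chosen to sit at or below each enzyme's ATP Km. Stopped with phosphoric acid and spotted onto P81 filters. Result given as residual kinase activity.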

[3] = biological target: Eukaryotic elongation factor 2 kinase (Homo sapiens) (UniProt O00418); assay: Inhibition of recombinant EF2K (unknown origin) assessed as residual activity using [gamma-33P]ATP as substrate at 1 uM; outline: as §2
[4] = biological target: MAP kinase-activated protein kinase 5 (Homo sapiens) (UniProt Q8IW41); assay: Inhibition of recombinant PRAK (unknown origin) assessed as residual activity using [gamma-33P]ATP as substrate at 1 uM; outline: as §1
Sequence of MAP kinase-activated protein kinase 5 (Homo sapiens) (Q8IW41 whole entry): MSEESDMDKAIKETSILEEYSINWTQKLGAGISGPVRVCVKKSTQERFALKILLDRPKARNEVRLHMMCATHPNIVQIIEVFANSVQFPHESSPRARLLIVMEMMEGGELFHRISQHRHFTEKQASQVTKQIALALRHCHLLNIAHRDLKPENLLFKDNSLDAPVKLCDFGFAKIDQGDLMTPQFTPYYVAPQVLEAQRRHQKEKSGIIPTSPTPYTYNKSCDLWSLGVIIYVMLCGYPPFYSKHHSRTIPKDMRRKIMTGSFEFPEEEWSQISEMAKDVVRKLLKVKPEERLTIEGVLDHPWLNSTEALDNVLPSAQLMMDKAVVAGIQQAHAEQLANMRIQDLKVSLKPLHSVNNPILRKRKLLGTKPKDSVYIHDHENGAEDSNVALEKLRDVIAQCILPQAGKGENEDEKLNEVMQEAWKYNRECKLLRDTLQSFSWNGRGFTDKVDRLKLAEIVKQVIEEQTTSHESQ

[5] = biological target: Serine/threonine-protein kinase 26 (Homo sapiens) (UniProt Q9P289); assay: Inhibition of recombinant MST4 (unknown origin) assessed as residual activity using [gamma-33P]ATP as substrate at 1 uM; outline: as §1
[6] = biological target: Ephrin type-B receptor 4 (Homo sapiens) (UniProt P54760); assay: Inhibition of recombinant EPH-B4 (unknown origin) assessed as residual activity using [gamma-33P]ATP as substrate at 1 uM; outline: as §2
[7] = biological target: Serine/threonine-protein kinase MARK2 (Homo sapiens) (UniProt Q7KZI7); assay: Inhibition of recombinant MARK2 (unknown origin) assessed as residual activity using [gamma-33P]ATP as substrate at 1 uM; outline: as §1
[8] = biological target: Ephrin type-A receptor 4 (Homo sapiens) (UniProt P54764); assay: Inhibition of recombinant EPH-A4 (unknown origin) assessed as residual activity using [gamma-33P]ATP as substrate at 1 uM; outline: as §2
[9] = biological target: Dual specificity mitogen-activated protein kinase kinase 2 (Homo sapiens) (UniProt P36507); assay: Inhibition of recombinant MKK2 (unknown origin) assessed as residual activity using [gamma-33P]ATP as substrate at 1 uM; outline: as §1
[10] = biological target: Serine/threonine-protein kinase Sgk1 (Homo sapiens) (UniProt O00141); assay: Inhibition of recombinant SGK1 (unknown origin) assessed as residual activity using [gamma-33P]ATP as substrate at 1 uM
Outline: (§3)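 Kinase panel screen with each compound at 1 µM, in duplicate. Reactions were started with [γ-33P]ATP (800 cpm/pmol) at 5, 20 or 50 µM, chosen per enzyme to be at or below its ATP Km. Reactions were stopped with phosphoric acid and spotted onto P81 filters. Results are given as residual kinase activity.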

[11] = biological target: Cyclin-dependent kinase 1/cyclin B1 (Homo sapiens, UniProt P06493); assay: Inhibition of recombinant CDK1/cyclin B (unknown origin) using histone H1 as substrate in presence of [gamma-33P]ATP; type: protein-complex assay
[12] = biological target: Serine/threonine-protein kinase STK11 (Homo sapiens) (UniProt Q15831); assay: Inhibition of recombinant LKB1 (unknown origin) assessed as residual activity using [gamma-33P]ATP as substrate at 1 uM; outline: as §1
[13] = biological target: Mitogen-activated protein kinase kinase kinase 7 (Homo sapiens) (UniProt O43318); assay: Inhibition of recombinant TAK1 (unknown origin) assessed as residual activity using [gamma-33P]ATP as substrate at 1 uM; outline: as §3
Sequence of Mitogen-activated protein kinase kinase kinase 7 (Homo sapiens) (O43318 whole entry): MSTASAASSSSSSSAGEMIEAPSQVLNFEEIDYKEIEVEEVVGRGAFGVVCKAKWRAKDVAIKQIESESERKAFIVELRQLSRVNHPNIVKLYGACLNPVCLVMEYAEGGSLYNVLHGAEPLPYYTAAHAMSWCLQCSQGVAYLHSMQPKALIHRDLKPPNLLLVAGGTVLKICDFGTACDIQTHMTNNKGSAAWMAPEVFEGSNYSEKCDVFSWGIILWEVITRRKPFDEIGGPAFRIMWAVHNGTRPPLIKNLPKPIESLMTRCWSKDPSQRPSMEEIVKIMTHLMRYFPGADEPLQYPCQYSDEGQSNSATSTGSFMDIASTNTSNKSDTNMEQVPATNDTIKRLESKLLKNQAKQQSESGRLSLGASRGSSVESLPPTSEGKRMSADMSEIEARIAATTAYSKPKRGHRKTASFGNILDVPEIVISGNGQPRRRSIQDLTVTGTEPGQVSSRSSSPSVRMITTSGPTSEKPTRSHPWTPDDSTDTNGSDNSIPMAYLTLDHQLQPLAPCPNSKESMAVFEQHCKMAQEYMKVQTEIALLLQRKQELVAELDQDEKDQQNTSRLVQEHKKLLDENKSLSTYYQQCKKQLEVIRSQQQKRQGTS

[14] = biological target: Tyrosine-protein kinase ZAP-70 (Homo sapiens) (UniProt P43403); assay: Inhibition of recombinant ZAP70 (unknown origin) assessed as residual activity using [gamma-33P]ATP as substrate at 1 uM; outline: as §3
Sequence of Tyrosine-protein kinase ZAP-70 (Homo sapiens) (P43403 whole entry): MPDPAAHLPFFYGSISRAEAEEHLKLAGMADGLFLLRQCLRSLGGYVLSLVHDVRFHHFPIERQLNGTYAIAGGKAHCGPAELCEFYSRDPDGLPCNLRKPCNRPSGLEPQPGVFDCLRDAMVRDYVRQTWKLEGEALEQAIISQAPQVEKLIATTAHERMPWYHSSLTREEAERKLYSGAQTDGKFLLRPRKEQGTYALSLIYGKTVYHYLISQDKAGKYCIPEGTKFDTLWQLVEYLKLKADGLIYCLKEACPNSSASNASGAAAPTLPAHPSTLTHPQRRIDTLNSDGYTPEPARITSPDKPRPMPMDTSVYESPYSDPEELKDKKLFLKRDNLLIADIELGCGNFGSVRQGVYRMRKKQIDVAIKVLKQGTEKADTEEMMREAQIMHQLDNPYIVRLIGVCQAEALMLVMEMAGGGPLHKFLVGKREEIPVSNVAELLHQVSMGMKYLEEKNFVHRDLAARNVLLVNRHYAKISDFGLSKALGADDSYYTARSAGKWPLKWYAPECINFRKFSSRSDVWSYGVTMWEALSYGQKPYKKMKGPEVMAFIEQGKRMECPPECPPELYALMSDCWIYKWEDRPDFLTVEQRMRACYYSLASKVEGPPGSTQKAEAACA

[15] = biological target: Serine/threonine-protein kinase pim-1 (Homo sapiens) (UniProt P11309); assay: Inhibition of recombinant PIM1 (unknown origin) assessed as residual activity using [gamma-33P]ATP as substrate at 1 uM; outline: as §1
Sequence of Serine/threonine-protein kinase pim-1 (Homo sapiens) (P11309 whole entry, looked up): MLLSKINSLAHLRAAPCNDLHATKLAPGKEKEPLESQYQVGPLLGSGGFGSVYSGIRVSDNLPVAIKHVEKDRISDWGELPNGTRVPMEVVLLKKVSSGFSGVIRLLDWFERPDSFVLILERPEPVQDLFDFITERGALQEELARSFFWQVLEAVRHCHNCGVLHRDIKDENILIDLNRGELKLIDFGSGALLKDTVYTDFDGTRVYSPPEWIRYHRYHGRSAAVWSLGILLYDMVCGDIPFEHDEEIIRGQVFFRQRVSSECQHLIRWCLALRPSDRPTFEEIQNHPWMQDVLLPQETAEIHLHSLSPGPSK

[16] = biological target: Serine/threonine-protein kinase D1 (Homo sapiens) (UniProt Q15139); assay: Inhibition of recombinant PKD1 (unknown origin) assessed as residual activity using [gamma-33P]ATP as substrate at 1 uM; outline: as §1
Sequence of Serine/threonine-protein kinase D1 (Homo sapiens) (Q15139 whole entry): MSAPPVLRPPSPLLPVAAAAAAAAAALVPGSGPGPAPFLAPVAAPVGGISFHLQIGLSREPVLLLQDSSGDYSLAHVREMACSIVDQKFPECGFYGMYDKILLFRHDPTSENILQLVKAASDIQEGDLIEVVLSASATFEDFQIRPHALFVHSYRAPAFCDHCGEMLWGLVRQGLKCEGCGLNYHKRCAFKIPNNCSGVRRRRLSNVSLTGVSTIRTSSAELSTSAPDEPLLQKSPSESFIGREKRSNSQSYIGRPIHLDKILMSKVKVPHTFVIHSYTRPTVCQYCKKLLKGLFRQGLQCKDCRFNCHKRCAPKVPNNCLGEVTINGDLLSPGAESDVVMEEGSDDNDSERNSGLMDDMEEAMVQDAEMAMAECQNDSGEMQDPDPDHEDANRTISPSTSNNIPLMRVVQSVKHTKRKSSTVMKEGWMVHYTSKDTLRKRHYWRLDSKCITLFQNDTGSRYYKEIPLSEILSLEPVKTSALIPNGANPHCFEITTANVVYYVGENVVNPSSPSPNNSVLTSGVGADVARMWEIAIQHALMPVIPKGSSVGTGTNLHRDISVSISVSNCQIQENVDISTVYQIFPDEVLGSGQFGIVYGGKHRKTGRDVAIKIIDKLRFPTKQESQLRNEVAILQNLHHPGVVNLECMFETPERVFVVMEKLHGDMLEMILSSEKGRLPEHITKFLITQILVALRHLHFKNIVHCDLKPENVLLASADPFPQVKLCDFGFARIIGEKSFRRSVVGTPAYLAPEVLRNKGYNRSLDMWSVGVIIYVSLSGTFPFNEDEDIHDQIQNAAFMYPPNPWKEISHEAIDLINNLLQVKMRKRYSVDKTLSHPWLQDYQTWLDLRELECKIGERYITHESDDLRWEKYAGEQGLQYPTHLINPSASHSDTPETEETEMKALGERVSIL

[17] = biological target: Dual specificity mitogen-activated protein kinase kinase 6 (Homo sapiens) (UniProt P52564); assay: Inhibition of recombinant MKK6 (unknown origin) assessed as residual activity using [gamma-33P]ATP as substrate at 1 uM; outline: as §1
Sequence of Dual specificity mitogen-activated protein kinase kinase 6 (Homo sapiens) (P52564 whole entry): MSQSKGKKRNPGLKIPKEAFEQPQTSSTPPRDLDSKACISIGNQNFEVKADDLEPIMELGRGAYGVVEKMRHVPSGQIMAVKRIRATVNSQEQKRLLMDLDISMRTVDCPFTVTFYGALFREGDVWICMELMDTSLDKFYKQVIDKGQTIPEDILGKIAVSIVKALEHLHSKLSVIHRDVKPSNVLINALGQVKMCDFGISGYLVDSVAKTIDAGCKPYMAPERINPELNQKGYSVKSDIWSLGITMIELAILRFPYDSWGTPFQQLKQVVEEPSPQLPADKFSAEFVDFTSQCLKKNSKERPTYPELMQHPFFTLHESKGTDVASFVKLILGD

[18] = biological target: Calcium/calmodulin-dependent protein kinase type 1 (Homo sapiens) (UniProt Q14012); assay: Inhibition of recombinant CAMK1 (unknown origin) assessed as residual activity using [gamma-33P]ATP as substrate at 1 uM; outline: as §2
[19] = biological target: Ephrin type-B receptor 1 (Homo sapiens) (UniProt P54762); assay: Inhibition of recombinant EPH-B1 (unknown origin) assessed as residual activity using [gamma-33P]ATP as substrate at 1 uM; outline: as §2
[20] = biological target: Ribosomal protein S6 kinase alpha-3 (Homo sapiens) (UniProt P51812); assay: Inhibition of recombinant RSK2 (unknown origin) assessed as residual activity using [gamma-33P]ATP as substrate at 1 uM; outline: as §3
[21] = biological target: Mitogen-activated protein kinase 13 (Homo sapiens) (UniProt O15264); assay: Inhibition of recombinant p38 MAPKdelta (unknown origin) assessed as residual activity using [gamma-33P]ATP as substrate at 1 uM; outline: as §3
[22] = biological target: Serine/threonine-protein kinase BRSK2 (Homo sapiens) (UniProt Q8IWQ3); assay: Inhibition of recombinant BRSK2 (unknown origin) assessed as residual activity using [gamma-33P]ATP as substrate at 1 uM; outline: as §2
[23] = biological target: Serine/threonine-protein kinase pim-2 (Homo sapiens) (UniProt Q9P1W9); assay: Inhibition of recombinant PIM2 (unknown origin) assessed as residual activity using [gamma-33P]ATP as substrate at 1 uM; outline: as §1
Sequence of Serine/threonine-protein kinase pim-2 (Homo sapiens) (Q9P1W9 whole entry, looked up): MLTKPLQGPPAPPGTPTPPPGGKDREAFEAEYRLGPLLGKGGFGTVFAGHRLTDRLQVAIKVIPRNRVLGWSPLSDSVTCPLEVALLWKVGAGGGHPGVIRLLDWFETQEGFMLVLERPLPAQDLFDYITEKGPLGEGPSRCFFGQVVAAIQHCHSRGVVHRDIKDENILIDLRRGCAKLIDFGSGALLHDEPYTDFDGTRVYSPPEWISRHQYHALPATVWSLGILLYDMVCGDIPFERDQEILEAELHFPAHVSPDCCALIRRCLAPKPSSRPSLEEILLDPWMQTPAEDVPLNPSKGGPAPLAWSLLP

[24] = biological target: Serine/threonine-protein kinase pim-3 (Homo sapiens) (UniProt Q86V86); assay: Inhibition of recombinant PIM3 (unknown origin) assessed as residual activity using [gamma-33P]ATP as substrate at 1 uM; outline: as §1
[25] = biological target: Serine/threonine-protein kinase PAK 6 (Homo sapiens) (UniProt Q9NQU5); assay: Inhibition of recombinant PAK6 (unknown origin) assessed as residual activity using [gamma-33P]ATP as substrate at 1 uM; outline: as §1
[26] = biological target: Homeodomain-interacting protein kinase 1 (Homo sapiens) (UniProt Q86Z02); assay: Inhibition of recombinant HIPK1 (unknown origin) assessed as residual activity using [gamma-33P]ATP as substrate at 1 uM; outline: as §2
[27] = biological target: Serine/threonine-protein kinase tousled-like 1 (Homo sapiens) (UniProt Q9UKI8); assay: Inhibition of recombinant TLK1 (unknown origin) assessed as residual activity using [gamma-33P]ATP as substrate at 1 uM; outline: as §3
Sequence of Serine/threonine-protein kinase tousled-like 1 (Homo sapiens) (Q9UKI8 whole entry): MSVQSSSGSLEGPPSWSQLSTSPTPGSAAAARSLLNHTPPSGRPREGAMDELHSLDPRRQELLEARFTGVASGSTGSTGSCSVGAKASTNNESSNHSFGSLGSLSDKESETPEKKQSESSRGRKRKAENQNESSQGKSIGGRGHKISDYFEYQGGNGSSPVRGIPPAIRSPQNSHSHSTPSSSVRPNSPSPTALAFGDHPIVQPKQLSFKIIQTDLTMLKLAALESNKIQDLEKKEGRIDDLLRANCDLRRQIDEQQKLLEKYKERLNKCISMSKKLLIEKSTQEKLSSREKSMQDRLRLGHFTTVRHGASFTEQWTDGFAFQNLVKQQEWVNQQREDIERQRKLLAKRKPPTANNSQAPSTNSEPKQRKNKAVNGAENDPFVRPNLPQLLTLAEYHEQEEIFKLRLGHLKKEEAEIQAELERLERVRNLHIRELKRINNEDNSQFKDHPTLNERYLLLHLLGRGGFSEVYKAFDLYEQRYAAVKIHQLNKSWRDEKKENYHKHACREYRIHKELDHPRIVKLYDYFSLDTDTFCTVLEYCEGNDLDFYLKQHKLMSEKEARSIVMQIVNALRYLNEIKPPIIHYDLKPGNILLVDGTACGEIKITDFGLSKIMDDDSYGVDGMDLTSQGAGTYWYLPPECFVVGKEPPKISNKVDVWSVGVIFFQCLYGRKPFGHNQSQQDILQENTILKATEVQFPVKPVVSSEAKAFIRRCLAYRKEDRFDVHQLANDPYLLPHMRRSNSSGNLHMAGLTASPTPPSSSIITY

Sequence of Serine/threonine-protein kinase Nek6 (Homo sapiens) (Q9HC98 whole entry): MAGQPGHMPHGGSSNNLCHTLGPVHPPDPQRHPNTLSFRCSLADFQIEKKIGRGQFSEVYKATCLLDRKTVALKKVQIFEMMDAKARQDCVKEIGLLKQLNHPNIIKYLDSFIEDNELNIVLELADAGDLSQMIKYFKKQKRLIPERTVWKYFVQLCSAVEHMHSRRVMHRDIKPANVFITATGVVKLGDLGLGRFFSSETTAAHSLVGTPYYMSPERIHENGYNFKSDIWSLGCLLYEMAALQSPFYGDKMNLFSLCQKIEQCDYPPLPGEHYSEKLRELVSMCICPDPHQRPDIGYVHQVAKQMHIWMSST

Activity [1] [%]	Activity [2] [%]	Activity [3] [%]	Activity [4] [%]	Activity [5] [%]	Activity [6] [%]	Activity [7] [%]	Activity [8] [%]	Activity [9] [%]	Activity [10] [%]	IC50 [11] [µM]	Activity [12] [%]	Activity [13] [%]	Activity [14] [%]	Activity [15] [%]	Activity [16] [%]	Activity [17] [%]	Activity [18] [%]	Activity [19] [%]	Activity [20] [%]	also measured	Compound
85	48	94	74	40	6	62	41	39	51	0.9	16	13	109	71	18	88	24	7	71	Activity [21]: 23%; Activity [22]: 67%; Activity [23]: 91%; Activity [24]: 44%; Activity [25]: 17%; Activity [26]: 11%; Activity [27]: 9%	CC[C@@H](CO)Nc1nc(NC(=N)N)c2ncn(C(C)C)c2n1
95	53	94	76	42	6	45	22	53	60	2.1	13	7	86	85	17	72	35	8	35	Activity [21]: 37%; Activity [22]: 77%; Activity [23]: 88%; Activity [24]: 64%; Activity [25]: 26%; Activity [26]: 15%; Activity [27]: 9%	CC[C@H](CO)Nc1nc(NC(=N)N)c2ncn(C(C)C)c2n1
